Results published in ChEMBL document CHEMBL5653631, “A Potent and Selective ULK1 Inhibitor Suppresses Autophagy and Sensitizes Cancer Cells to Nutrient Stress” (iScience, 2018).
Values belong to the molecule of their own block, whether it stands above or below them.

Experiments:
[1] = biological target: Tyrosine-protein kinase Fer (Homo sapiens) (UniProt P16591); experiment: Inhibition of human recombinant FER at 500 nM in presence of ATP by radiometric assay relative to control
[2] = biological target: Tyrosine-protein kinase SYK (Homo sapiens) (UniProt P43405); experiment: Inhibition of human recombinant SYK at 500 nM in presence of ATP by radiometric assay relative to control
[3] = biological target: Tyrosine-protein kinase Yes (Homo sapiens) (UniProt P07947); experiment: Inhibition of human recombinant YES at 500 nM related to control ULK1
[4] = biological target: Serine/threonine-protein kinase 4 (Homo sapiens) (UniProt Q13043); experiment: Inhibition of human recombinant MST1 at 500 nM related to control ULK1
[5] = biological target: Cyclin-dependent kinase 5 (Homo sapiens) (UniProt Q00535); experiment: Inhibition of human recombinant CDK5 at 15 nM in presence of ATP by radiometric assay relative to control
[6] = biological target: Tyrosine-protein kinase CSK (Homo sapiens) (UniProt P41240); experiment: Inhibition of human recombinant CSK at 15 nM in presence of ATP by radiometric assay relative to control
[7] = biological target: DNA-PK/Ku70/Ku85 (Homo sapiens) (UniProt P78527+P12956+P13010); experiment: Inhibition of human recombinant DNAPK at 15 nM in presence of ATP by radiometric assay relative to control; assay type: protein-complex assay
[8] = biological target: Serine/threonine-protein kinase MRCK beta (Homo sapiens) (UniProt Q9Y5S2); experiment: Inhibition of human recombinant MRCKb at 15 nM in presence of ATP by radiometric assay relative to control
[9] = biological target: Angiopoietin-1 receptor (Homo sapiens) (UniProt Q02763); experiment: Inhibition of human recombinant Tie2 at 15 nM in presence of ATP by radiometric assay relative to control
[10] = biological target: MAP/microtubule affinity-regulating kinase 3 (Homo sapiens) (UniProt P27448); experiment: Inhibition of human recombinant MARK3 at 15 nM related to control ULK1
[11] = biological target: Serine/threonine-protein kinase pim-2 (Homo sapiens) (UniProt Q9P1W9); experiment: Inhibition of human recombinant PIM2 at 40 nM in presence of ATP by radiometric assay relative to control
[12] = biological target: Serine/threonine-protein kinase ATR (Homo sapiens) (UniProt Q13535); experiment: Inhibition of human recombinant ATR at 40 nM related to control ULK1
Summary of the method: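 Radiometric activity assays in a panel of 327 human recombinant kinases, each run in duplicate at one inhibitor concentration. Activity remaining is expressed as percent of vehicle control, and percent inhibition is calculated as 100% minus percent activity remaining.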

[13] = biological target: T1, Ephrin type-A receptor 8 (Homo sapiens) (UniProt P29322); experiment: Inhibition of human recombinant EphA8 at 40 nM related to control ULK1
T1 sequence (whole entry): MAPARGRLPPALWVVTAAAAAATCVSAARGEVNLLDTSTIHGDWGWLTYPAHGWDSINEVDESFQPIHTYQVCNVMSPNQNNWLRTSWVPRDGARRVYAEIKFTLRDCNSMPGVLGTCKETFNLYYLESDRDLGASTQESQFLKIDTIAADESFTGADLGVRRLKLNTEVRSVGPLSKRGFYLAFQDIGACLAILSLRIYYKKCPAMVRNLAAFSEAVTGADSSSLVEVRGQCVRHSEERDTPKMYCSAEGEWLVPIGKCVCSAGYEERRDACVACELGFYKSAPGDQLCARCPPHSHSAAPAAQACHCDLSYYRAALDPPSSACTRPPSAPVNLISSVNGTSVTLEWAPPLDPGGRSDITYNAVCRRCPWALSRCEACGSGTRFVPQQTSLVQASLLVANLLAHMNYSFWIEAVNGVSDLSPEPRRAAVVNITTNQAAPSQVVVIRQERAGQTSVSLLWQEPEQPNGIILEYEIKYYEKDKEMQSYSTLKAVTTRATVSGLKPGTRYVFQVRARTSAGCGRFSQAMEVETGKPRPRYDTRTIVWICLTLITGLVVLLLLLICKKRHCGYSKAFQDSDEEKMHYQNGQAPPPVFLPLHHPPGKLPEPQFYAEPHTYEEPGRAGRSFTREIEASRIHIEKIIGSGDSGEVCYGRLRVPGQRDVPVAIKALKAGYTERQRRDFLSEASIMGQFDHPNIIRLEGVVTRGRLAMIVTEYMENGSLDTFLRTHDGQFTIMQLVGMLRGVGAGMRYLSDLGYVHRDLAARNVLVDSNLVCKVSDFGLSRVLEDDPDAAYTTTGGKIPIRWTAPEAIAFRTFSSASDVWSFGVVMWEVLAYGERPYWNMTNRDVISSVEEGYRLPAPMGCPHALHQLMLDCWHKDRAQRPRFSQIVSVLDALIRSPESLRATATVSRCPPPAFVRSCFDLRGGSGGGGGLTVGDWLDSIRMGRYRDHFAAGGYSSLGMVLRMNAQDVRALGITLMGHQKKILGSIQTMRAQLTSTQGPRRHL

[14] = biological target: Glycogen synthase kinase-3 beta (Homo sapiens) (UniProt P49841); experiment: Inhibition of human recombinant GSK3B at 40 nM related to control ULK1

Chain of Serine/threonine-protein kinase 4 (Homo sapiens) (Q13043 whole entry, looked up): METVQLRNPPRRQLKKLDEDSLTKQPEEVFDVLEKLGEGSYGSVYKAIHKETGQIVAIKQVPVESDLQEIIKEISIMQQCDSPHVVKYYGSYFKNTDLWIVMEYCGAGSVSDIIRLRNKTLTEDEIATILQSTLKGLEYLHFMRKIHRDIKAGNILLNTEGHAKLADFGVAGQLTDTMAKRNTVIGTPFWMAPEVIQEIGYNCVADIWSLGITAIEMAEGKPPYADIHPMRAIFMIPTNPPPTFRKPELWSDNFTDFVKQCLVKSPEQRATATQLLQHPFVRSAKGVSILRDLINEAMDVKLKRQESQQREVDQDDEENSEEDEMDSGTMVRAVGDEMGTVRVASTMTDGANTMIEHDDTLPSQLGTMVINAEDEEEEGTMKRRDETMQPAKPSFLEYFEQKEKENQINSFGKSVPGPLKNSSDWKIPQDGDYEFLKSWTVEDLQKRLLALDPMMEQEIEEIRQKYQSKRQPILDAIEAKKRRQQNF
Chain of Cyclin-dependent kinase 5 (Homo sapiens) (Q00535 whole entry, looked up): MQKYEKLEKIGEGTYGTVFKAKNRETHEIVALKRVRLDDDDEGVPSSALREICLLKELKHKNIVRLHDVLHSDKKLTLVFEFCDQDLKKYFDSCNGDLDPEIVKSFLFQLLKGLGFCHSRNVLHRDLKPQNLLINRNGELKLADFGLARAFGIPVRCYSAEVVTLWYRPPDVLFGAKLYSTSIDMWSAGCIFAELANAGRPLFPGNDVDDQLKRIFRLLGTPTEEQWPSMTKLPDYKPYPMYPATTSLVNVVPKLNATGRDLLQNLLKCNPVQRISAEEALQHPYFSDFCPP
Chain of Tyrosine-protein kinase Yes (Homo sapiens) (P07947 2-543 limits assumed): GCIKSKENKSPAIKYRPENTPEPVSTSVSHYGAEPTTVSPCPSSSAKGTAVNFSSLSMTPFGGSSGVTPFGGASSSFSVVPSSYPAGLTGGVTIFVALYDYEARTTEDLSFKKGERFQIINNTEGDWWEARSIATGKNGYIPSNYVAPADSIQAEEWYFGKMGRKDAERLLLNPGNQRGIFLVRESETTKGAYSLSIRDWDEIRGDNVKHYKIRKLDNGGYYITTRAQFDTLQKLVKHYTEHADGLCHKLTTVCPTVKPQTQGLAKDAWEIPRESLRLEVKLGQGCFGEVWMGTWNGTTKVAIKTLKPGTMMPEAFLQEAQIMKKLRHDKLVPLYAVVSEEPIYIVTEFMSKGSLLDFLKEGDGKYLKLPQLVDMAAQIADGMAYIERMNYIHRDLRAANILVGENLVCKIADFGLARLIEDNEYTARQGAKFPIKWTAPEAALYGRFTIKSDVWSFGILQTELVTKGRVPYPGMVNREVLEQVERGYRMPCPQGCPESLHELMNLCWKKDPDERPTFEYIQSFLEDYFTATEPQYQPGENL
Chain of Serine/threonine-protein kinase pim-2 (Homo sapiens) (Q9P1W9 whole entry, looked up): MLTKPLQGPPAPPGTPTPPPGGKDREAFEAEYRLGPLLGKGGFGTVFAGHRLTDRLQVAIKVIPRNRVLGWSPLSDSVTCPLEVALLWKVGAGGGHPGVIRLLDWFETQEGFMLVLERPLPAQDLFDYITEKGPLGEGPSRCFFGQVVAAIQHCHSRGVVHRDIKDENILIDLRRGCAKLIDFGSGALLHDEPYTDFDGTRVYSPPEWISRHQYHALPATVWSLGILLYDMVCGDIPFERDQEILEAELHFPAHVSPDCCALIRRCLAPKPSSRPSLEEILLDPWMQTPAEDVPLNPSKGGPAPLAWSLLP
Chain of Tyrosine-protein kinase Fer (Homo sapiens) (P16591 whole entry, looked up): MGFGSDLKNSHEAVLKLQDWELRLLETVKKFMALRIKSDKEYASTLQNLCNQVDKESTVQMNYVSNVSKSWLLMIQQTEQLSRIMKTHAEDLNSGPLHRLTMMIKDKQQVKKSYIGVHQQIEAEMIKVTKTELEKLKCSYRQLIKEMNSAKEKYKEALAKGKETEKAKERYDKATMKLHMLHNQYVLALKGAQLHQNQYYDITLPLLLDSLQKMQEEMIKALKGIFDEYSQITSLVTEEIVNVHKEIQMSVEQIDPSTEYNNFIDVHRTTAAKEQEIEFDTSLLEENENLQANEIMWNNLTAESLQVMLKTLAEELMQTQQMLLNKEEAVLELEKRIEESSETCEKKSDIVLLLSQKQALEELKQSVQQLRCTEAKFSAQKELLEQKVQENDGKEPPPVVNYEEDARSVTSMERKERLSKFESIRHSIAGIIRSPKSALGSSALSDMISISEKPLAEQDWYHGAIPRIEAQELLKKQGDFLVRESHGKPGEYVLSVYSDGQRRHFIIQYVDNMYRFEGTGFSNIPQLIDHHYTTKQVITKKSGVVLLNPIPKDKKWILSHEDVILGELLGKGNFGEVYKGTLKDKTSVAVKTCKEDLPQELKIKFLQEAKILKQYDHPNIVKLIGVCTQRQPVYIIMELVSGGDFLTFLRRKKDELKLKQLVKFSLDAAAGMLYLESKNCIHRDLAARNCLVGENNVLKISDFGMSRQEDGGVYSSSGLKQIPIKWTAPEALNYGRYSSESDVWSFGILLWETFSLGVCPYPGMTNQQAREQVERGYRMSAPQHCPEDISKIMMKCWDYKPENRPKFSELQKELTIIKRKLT
Chain of Serine/threonine-protein kinase ATR (Homo sapiens) (Q13535 whole entry, looked up): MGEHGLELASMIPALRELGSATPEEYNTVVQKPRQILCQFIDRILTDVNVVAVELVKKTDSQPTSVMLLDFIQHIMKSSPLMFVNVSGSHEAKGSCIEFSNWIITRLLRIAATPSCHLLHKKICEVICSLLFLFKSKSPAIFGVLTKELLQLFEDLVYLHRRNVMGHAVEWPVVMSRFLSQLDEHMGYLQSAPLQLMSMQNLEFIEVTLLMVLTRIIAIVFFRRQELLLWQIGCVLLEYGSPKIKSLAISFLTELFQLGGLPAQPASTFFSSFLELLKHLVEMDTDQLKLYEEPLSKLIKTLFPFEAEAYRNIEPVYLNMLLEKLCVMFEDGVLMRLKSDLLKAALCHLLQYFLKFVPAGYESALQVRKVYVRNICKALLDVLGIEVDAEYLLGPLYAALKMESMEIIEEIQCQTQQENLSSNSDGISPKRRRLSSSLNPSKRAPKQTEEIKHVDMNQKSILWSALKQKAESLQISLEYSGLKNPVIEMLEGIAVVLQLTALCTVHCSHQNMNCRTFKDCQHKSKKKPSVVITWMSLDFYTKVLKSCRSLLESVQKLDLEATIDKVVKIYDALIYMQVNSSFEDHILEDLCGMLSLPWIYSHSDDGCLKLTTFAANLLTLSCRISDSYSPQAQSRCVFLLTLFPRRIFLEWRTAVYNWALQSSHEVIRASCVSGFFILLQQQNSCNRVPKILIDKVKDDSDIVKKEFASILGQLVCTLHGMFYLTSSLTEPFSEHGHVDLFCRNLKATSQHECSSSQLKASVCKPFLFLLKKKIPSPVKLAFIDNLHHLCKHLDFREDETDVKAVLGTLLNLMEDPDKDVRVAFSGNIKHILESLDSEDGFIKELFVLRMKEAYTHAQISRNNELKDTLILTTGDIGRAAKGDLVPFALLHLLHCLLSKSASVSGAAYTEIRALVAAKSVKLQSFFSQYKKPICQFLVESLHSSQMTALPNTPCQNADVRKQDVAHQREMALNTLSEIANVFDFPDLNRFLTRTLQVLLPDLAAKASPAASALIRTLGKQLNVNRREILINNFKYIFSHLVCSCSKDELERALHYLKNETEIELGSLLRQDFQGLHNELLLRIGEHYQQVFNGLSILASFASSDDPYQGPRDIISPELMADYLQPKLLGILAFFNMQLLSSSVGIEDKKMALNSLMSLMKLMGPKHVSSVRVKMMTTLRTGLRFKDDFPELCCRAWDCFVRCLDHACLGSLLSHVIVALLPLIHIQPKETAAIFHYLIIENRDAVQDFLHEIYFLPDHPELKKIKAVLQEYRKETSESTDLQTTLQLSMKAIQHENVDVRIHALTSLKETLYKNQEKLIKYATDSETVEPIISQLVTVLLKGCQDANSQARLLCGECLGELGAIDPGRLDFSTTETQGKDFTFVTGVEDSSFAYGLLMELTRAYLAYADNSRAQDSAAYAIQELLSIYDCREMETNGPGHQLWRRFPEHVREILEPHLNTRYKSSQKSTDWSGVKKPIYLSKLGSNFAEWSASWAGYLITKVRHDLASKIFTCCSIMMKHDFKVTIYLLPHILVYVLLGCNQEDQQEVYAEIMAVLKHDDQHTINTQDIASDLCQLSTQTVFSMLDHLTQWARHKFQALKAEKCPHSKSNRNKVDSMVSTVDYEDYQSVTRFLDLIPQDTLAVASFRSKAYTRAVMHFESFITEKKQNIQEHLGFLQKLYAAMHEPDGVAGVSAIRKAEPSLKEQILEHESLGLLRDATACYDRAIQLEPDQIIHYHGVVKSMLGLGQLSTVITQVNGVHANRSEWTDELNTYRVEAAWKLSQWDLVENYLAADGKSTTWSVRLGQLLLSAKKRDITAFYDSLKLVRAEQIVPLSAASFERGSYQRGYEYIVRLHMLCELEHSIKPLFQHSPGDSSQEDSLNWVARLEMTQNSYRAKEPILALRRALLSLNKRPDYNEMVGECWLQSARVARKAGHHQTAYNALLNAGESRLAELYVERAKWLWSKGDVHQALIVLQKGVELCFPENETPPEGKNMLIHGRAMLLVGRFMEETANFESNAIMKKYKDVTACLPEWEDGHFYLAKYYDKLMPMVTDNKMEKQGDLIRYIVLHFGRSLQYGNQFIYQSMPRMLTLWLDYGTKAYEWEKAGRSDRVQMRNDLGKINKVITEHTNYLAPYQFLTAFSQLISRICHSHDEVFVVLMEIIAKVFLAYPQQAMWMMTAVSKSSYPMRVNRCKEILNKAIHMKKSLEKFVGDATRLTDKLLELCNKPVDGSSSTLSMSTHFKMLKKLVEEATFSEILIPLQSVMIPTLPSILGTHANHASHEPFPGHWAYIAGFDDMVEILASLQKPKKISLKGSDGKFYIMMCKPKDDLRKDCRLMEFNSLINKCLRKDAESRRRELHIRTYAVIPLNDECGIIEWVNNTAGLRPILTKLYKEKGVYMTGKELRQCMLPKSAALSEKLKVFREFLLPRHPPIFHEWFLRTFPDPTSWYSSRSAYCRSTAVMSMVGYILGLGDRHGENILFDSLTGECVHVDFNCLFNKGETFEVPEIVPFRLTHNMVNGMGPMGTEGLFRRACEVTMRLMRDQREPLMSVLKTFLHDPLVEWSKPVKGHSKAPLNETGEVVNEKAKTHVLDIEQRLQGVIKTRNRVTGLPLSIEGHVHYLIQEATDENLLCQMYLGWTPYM

inhibition [1]: 0% | inhibition [2]: 0% | fold change (FC) [3]: 0.89 | fold change (FC) [4]: 0
Structure (SMILES): CNC(=O)c1ccccc1Oc1nc(Nc2cc(OC)c(OC)c(OC)c2)ncc1Br

inhibition [5]: 23% | inhibition [6]: 12% | inhibition [7]: 0% | inhibition [8]: 6% | inhibition [9]: 0% | fold change (FC) [10]: 0.72
Structure (SMILES): CC(C)[C@H](NC(=O)c1cc(-c2cnn3cc(-c4ccc(OCCN5CCCCC5)cc4)cnc23)cs1)C(F)(F)F

inhibition [11]: 3% | fold change (FC) [12]: 0 | fold change (FC) [13]: 0 | fold change (FC) [14]: 0
Structure (SMILES): O=C(N[C@@H](C1CC1)C(F)(F)F)c1cc(-c2cnn3cc(-c4ccc(F)cc4)cnc23)cs1
